One block for each compound: values may come before it. Calls of active or inactive are those of the source. No cut-off for these calls is given here.
What was measured:
[1] = target: High affinity nerve growth factor receptor (Homo sapiens, UniProt P04629); assay: Inhibition of recombinant human His-tagged TrkA catalytic domain (441 to 796 residues) expressed in baculovirus expression system using tyr 01 as substrate incubated for 1 hr by Z'-Lyte assay
[2] = target: T1, BDNF/NT-3 growth factors receptor (Homo sapiens, UniProt Q16620); assay: Inhibition of recombinant human His-tagged TrkB catalytic domain (526 to 838 residues) expressed in baculovirus expression system using tyr 01 as substrate incubated for 1 hr by Z'-Lyte assay
Target sequence in this assay (Q16620 whole entry, the tested form may be a part): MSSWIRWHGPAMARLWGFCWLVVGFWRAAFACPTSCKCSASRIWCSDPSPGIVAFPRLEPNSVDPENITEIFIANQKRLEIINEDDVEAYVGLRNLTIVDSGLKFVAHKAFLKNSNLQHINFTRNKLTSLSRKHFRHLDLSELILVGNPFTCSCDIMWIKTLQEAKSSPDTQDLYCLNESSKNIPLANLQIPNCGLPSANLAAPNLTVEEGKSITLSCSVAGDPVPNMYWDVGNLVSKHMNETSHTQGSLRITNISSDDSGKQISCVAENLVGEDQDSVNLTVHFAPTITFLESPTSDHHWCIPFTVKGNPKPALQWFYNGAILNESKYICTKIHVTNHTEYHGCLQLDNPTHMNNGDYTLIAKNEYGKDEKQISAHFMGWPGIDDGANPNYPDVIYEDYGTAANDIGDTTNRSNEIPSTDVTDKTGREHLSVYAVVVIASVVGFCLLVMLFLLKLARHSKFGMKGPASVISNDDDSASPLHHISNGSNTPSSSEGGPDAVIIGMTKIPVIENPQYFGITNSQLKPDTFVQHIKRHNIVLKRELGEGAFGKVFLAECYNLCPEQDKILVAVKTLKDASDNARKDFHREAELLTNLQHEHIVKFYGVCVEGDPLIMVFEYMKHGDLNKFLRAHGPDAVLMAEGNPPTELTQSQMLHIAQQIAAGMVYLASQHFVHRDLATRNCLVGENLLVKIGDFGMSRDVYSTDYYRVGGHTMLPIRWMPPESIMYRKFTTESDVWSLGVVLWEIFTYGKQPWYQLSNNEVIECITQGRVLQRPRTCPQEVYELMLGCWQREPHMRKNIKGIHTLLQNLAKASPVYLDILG

[3] = target: Tyrosine-protein kinase ABL1 (Homo sapiens, UniProt P00519); assay: Inhibition of recombinant full length human His-tagged ABL1 expressed in baculovirus infected insect cells using tyr 02 as substrate incubated for 2 hr by Z'-Lyte assay
Chain of Tyrosine-protein kinase ABL1 (P00519 whole entry, the tested form may be a part): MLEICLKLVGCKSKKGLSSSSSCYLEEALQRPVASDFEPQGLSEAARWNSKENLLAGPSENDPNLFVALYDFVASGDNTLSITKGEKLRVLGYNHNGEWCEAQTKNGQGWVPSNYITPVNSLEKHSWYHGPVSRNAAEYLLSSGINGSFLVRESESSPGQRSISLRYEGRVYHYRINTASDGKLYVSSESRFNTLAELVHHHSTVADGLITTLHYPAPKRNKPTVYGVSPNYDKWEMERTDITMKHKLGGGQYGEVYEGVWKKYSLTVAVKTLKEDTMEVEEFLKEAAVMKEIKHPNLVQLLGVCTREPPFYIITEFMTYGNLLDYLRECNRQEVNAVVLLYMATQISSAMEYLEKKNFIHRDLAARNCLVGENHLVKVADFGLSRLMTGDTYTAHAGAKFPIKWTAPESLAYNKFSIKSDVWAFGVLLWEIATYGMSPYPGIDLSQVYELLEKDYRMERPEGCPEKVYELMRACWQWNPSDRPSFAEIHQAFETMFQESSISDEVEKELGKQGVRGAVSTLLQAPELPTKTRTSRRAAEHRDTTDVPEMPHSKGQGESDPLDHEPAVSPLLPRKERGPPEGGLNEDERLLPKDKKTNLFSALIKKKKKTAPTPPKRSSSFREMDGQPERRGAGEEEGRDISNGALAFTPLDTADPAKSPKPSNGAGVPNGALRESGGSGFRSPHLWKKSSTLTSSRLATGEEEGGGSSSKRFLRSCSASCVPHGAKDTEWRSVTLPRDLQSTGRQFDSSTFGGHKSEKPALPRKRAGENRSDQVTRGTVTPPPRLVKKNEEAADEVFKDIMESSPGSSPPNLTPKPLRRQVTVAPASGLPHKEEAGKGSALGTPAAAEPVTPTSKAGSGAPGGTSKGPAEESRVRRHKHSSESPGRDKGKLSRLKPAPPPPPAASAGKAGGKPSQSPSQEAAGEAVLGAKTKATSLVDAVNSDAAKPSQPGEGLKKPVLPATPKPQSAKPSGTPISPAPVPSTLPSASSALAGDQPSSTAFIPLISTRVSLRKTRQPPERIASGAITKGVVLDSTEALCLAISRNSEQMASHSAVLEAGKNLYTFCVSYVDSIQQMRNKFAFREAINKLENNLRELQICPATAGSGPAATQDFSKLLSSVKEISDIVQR

[4] = target: NT-3 growth factor receptor (Homo sapiens, UniProt Q16288); assay: Inhibition of recombinant human His-tagged TrkC cytoplasmic domain (510 to 825 residues) expressed in baculovirus using tyr 01 as substrate incubated for 1 hr by Z'-Lyte assay
Chain of NT-3 growth factor receptor (Q16288 whole entry, the tested form may be a part): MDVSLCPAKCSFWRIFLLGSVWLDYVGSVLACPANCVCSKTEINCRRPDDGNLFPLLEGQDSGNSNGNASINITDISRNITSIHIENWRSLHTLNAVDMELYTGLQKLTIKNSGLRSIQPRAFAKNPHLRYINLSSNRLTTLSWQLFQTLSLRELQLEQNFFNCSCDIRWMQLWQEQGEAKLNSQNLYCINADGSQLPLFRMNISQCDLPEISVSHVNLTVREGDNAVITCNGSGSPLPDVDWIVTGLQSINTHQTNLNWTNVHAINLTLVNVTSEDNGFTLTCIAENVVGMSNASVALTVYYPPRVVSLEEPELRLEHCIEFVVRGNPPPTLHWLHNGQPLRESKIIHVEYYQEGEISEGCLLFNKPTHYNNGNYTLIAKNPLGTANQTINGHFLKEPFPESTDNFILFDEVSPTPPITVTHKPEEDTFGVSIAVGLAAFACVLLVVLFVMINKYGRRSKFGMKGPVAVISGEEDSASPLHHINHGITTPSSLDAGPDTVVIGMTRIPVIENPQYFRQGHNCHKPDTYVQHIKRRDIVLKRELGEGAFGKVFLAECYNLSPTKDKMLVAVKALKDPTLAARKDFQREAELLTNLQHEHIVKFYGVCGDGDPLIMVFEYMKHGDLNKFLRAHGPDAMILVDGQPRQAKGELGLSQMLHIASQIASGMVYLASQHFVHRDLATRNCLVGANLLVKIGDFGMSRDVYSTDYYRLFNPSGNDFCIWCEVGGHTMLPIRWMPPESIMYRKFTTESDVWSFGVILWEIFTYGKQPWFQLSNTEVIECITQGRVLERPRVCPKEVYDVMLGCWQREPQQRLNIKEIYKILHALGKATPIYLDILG

[5] = Ratio of drug concentration in brain to blood of Sprague-Dawley rat at 25 mg/kg, po administered via gavage incubated for 0.5 hrs by LC/MS-MS analysis; assay type: ADME, organism-based; details: brain and blood, read-out: BBR
[6] = Ratio of drug concentration in brain to blood of Sprague-Dawley rat at 25 mg/kg, po administered via gavage incubated for 2 hrs by LC/MS-MS analysis; assay type: ADME, organism-based; details: brain and blood, read-out: BBR
[7] = Drug concentration in Sprague-Dawley rat brain at 25 mg/kg, po administered via gavage incubated for 8 hrs by LC/MS-MS analysis; assay type: ADME, organism-based; details: read-out: Ct
[8] = Drug concentration in Sprague-Dawley rat brain at 25 mg/kg, po administered via gavage incubated for 2 hrs by LC/MS-MS analysis; assay type: ADME, organism-based; details: read-out: Ct
[9] = target: T1, BDNF/NT-3 growth factors receptor; assay: Inhibition of TrkB (unknown origin) transfected in human SH-SY5Y cells assessed as decrease in BDNF-induced TrkB phosphorylation incubated for 6 hrs followed by BDNF addition further incubated for 30 mins by Western blot analysis; assay type: cell-based
Procedure, shortened: (§1)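 SH-SY5Y-TrkB stable transfectants were pretreated with 0–2.0 µM compound for 6 h, then given BDNF 10 ng/mL or none for 30 min. Lysates were run on 8–12% SDS-PAGE, blotted to PVDF and blocked in 5% BSA. Primary antibodies were applied overnight at 4 °C, then HRP secondary, with ECL detection. Phospho and total TrkB, PLC-γ1, Akt (Ser473, Thr308) and Erk were probed, with GAPDH as control.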
Target sequence in this assay (Q16620 32-822 limits assumed): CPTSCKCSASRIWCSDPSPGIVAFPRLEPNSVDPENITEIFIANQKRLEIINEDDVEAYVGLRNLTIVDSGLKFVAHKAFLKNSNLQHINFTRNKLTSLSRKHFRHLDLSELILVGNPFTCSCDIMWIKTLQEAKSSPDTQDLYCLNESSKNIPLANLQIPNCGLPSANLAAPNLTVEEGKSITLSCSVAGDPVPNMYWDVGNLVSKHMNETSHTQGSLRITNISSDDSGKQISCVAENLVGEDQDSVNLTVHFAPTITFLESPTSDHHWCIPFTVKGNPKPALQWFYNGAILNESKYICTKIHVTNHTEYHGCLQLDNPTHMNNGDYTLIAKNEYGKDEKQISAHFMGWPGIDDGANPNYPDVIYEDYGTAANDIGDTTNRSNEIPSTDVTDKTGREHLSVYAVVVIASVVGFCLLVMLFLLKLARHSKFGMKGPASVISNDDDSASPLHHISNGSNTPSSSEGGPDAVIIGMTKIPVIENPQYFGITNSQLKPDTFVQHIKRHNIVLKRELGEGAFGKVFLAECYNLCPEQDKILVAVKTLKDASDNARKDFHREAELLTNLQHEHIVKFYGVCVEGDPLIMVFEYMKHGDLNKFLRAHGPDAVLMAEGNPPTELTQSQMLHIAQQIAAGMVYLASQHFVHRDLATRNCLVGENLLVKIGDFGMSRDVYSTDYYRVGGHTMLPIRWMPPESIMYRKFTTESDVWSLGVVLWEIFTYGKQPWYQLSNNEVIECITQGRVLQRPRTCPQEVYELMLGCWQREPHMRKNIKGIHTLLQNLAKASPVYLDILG

[10] = target: T1, BDNF/NT-3 growth factors receptor; assay: Inhibition of BDNF-induced TrkB (unknown origin) activation transfected in human SH-SY5Y cells assessed as decrease in Akt phosphorylation at Thr308 residue incubated for 6 hrs followed by BDNF addition further incubated for 30 mins by Western blot analysis; assay type: cell-based; procedure, shortened: as §1
Target sequence in this assay (Q16620 32-822 limits assumed): as above

[11] = target: T1, BDNF/NT-3 growth factors receptor; assay: Inhibition of BDNF-induced TrkB (unknown origin) activation transfected in human SH-SY5Y cells assessed as decrease in Erk phosphorylation incubated for 6 hrs followed by BDNF addition further incubated for 30 mins by Western blot analysis; assay type: cell-based; procedure, shortened: as §1
Target sequence in this assay (Q16620 32-822 limits assumed): as above

[12] = target: T1, BDNF/NT-3 growth factors receptor; assay: Inhibition of BDNF-induced TrkB (unknown origin) activation transfected in human SH-SY5Y cells assessed as decrease in PLCgamma1 phosphorylation incubated for 6 hrs followed by BDNF addition further incubated for 30 mins by Western blot analysis; assay type: cell-based; procedure, shortened: as §1
Target sequence in this assay (Q16620 32-822 limits assumed): as above

[13] = target: T1, BDNF/NT-3 growth factors receptor; assay: Inhibition of TrkB (unknown origin) transfected in human SH-SY5Y cells assessed as decrease in BDNF-induced TrkB phosphorylation at >=16 nM incubated for 6 hrs followed by BDNF addition further incubated for 30 mins by Western blot analysis; assay type: cell-based; procedure, shortened: as §1
Target sequence in this assay (Q16620 32-822 limits assumed): as above

[14] = target: RAC-alpha serine/threonine-protein kinase (Homo sapiens, UniProt P31749); assay: Effect on ATK phosphorylation in BDNF-induced human SH-SY5Y cells up to 2 uM preincubated for 6 hrs followed by BDNF addition and measured after 30 mins by Western blot analysis; assay type: cell-based; details: 0.5 h
Chain of RAC-alpha serine/threonine-protein kinase (P31749 whole entry): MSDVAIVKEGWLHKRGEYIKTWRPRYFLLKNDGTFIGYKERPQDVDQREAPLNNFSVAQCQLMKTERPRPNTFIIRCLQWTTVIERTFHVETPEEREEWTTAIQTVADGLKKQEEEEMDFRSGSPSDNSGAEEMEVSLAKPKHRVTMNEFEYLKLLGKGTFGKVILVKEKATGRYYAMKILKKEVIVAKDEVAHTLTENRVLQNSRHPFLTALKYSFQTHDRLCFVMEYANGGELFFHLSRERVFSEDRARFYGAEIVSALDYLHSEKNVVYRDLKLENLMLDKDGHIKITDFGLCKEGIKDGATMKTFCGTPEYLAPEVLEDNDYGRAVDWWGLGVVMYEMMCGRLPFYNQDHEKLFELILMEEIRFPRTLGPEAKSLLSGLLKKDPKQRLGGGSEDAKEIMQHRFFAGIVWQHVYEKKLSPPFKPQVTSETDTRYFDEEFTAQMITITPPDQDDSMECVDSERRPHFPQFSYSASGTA

[15] = Effect on ERK phosphorylation in BDNF-induced human SH-SY5Y cells up to 2 uM preincubated for 6 hrs followed by BDNF addition and measured after 30 mins by Western blot analysis; assay type: cell-based; details: 0.5 h
[16] = tested on: SH-SY5Y; assay: Inhibition of cell migration in human SH-SY5Y cells transfected with TrkB (unknown origin) assessed as reduction in BDNF-induced wound closure at 8 nM incubated for 24 hrs by bright field microscopy relative to control; assay type: functional
Procedure, shortened: (§2)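 SH-SY5Y-TrkB monolayers were grown to near confluence and scratched with a pipette tip, then washed with PBS. Cells were incubated 24 h in MEM/F-12 with 2% FBS, with or without BDNF 10 ng/mL and with compound. Three random fields were imaged by bright-field microscopy and % wound closure was measured. Run three times, each in triplicate.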

[17] = tested on: SH-SY5Y; assay: Inhibition of cell migration in human SH-SY5Y cells transfected with TrkB (unknown origin) assessed as reduction in BDNF-induced wound closure at 40 nM incubated for 24 hrs by bright field microscopy relative to control; assay type: functional; procedure, shortened: as §2
[18] = tested on: SH-SY5Y; assay: Inhibition of cell migration in human SH-SY5Y cells transfected with TrkB (unknown origin) assessed as reduction in BDNF-induced wound closure at 200 nM incubated for 24 hrs by bright field microscopy relative to control; assay type: functional; procedure, shortened: as §2
[19] = tested on: SH-SY5Y; assay: Inhibition of BDNF-induced cell migration in human SH-SY5Y cells transfected with TrkB (unknown origin) incubated for 24 hrs by crystal violet staining microscopy based transwell assay; assay type: functional
Procedure, shortened: (§3)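 Transwell migration: 1.5 X 10⁶ SH-SY5Y-TrkB cells in FBS-free medium containing 0, 8, 40 or 200 nM compound went in the top chamber. The bottom chamber held complete medium with or without BDNF 10 ng/mL. After 24 h at 37 °C, cells were methanol-fixed and stained with 0.25% crystal violet, and non-migrated cells were removed. Cells were counted in six random fields at 200X; mean of three independent experiments.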

[20] = tested on: SH-SY5Y; assay: Inhibition of BDNF-induced cell invasion in human SH-SY5Y cells transfected with TrkB (unknown origin) incubated for 24 hrs by crystal violet staining microscopy-based matrigel assay; assay type: functional
Procedure, shortened: (§4)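 Invasion through Matrigel chambers: 1.5 X 10⁶ SH-SY5Y-TrkB cells in FBS-free medium with 0, 8, 40 or 200 nM compound were placed on top. Complete medium with or without BDNF 10 ng/mL went below. After 24 h at 37 °C, cells were fixed in methanol and stained with 0.25% crystal violet, and top-surface cells were removed. Six random fields were counted at 200X; mean of three independent experiments.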

[21] = tested on: SH-SY5Y; assay: Inhibition of BDNF-induced cell migration in human SH-SY5Y cells transfected with TrkB (unknown origin) at 8 nM incubated for 24 hrs by crystal violet staining microscopy based transwell assay relative to control; assay type: functional; procedure, shortened: as §3
[22] = tested on: SH-SY5Y; assay: Inhibition of BDNF-induced cell migration in human SH-SY5Y cells transfected with TrkB (unknown origin) at 40 nM incubated for 24 hrs by crystal violet staining microscopy based transwell assay relative to control; assay type: functional; procedure, shortened: as §3
[23] = tested on: SH-SY5Y; assay: Inhibition of BDNF-induced cell migration in human SH-SY5Y cells transfected with TrkB (unknown origin) at 200 nM incubated for 24 hrs by crystal violet staining microscopy based transwell assay relative to control; assay type: functional; procedure, shortened: as §3
[24] = tested on: SH-SY5Y; assay: Inhibition of BDNF-induced cell invasion in human SH-SY5Y cells transfected with TrkB (unknown origin) at 8 nM incubated for 24 hrs by crystal violet staining microscopy-based matrigel assay relative to control; assay type: functional; procedure, shortened: as §4
[25] = tested on: SH-SY5Y; assay: Inhibition of BDNF-induced cell invasion in human SH-SY5Y cells transfected with TrkB (unknown origin) at 40 nM incubated for 24 hrs by crystal violet staining microscopy-based matrigel assay relative to control; assay type: functional; procedure, shortened: as §4
[26] = tested on: SH-SY5Y; assay: Inhibition of BDNF-induced cell invasion in human SH-SY5Y cells transfected with TrkB (unknown origin) at 200 nM incubated for 24 hrs by crystal violet staining microscopy-based matrigel assay relative to control; assay type: functional; procedure, shortened: as §4
[27] = tested on: SH-SY5Y; assay: Antiproliferative activity against human SH-SY5Y cells transfected with TrkB (unknown origin) assessed as reduction in cell viability incubated for 72 hrs by CCK8 assay; assay type: functional, cell-based
Procedure, shortened: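 SH-SY5Y-TrkB cells (SH-SY5Y stably transfected with pRP-TrkB, kept under 0.5 µg/ml puromycin in 1:1 MEM/F-12 with 10% FBS) seeded at 1500-3000/well, left overnight. Compounds 0.000457–3 µM were then added with or without BDNF 10 ng/ml for 72 h. Read-out by CCK8. IC50 came from concentration-response curve fitting, reported as mean ± SD from at least three independent experiments.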

[28] = Drug concentration in Sprague-Dawley rat brain at 25 mg/kg, po administered via gavage incubated for 0.5 hrs by LC/MS-MS analysis; assay type: ADME, organism-based; details: read-out: Ct
[29] = Plasma concentration in Sprague-Dawley rat at 25 mg/kg, po administered via gavage incubated for 0.5 hrs by LC/MS-MS analysis; assay type: ADME, organism-based
[30] = Plasma concentration in Sprague-Dawley rat at 25 mg/kg, po administered via gavage incubated for 2 hrs by LC/MS-MS analysis; assay type: ADME, organism-based
[31] = Plasma concentration in Sprague-Dawley rat at 25 mg/kg, po administered via gavage incubated for 8 hrs by LC/MS-MS analysis; assay type: ADME, organism-based
[32] = Ratio of drug concentration in brain to blood of Sprague-Dawley rat at 25 mg/kg, po administered via gavage incubated for 8 hrs by LC/MS-MS analysis; assay type: ADME, organism-based; details: brain and blood, read-out: BBR
[33] = tested on: SH-SY5Y; assay: Neurotoxicity in human SH-SY5Y cells assessed as reduction in cell viability incubated for 72 hrs by CCK8 assay; assay type: toxicity, cell-based

Chain of High affinity nerve growth factor receptor (P04629 whole entry, the tested form may be a part): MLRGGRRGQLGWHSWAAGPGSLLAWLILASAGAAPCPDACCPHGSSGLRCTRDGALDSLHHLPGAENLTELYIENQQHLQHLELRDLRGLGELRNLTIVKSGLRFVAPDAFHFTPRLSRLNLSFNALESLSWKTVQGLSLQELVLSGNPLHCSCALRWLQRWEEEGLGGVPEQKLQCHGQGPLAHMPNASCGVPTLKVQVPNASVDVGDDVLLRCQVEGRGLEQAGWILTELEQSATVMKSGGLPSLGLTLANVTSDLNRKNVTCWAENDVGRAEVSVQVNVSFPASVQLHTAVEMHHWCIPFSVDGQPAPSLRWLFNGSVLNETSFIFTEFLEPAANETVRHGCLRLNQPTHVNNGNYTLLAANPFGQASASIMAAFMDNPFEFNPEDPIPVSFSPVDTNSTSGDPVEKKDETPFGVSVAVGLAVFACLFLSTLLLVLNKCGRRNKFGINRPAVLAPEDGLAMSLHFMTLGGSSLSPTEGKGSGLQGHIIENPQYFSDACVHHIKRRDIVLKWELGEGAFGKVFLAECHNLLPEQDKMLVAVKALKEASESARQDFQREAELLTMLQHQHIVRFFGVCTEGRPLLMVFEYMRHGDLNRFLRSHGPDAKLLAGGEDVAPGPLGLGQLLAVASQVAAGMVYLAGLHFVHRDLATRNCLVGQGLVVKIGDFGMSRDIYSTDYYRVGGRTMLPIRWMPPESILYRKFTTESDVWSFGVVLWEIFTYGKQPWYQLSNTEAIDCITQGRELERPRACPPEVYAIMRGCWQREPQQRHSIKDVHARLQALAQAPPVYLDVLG

IC50 [1]: 186 nM | IC50 [2]: 315 nM | IC50 [3]: > 1000 nM
SMILES: CCc1c(C#Cc2cnc3cnccn23)cccc1C(=O)Nc1cc(CN2CCN(C)CC2)cc(C(F)(F)F)c1

IC50 [1]: > 1000 nM | IC50 [2]: > 1000 nM | IC50 [3]: > 1000 nM
SMILES: COc1c(C#Cc2cnc3cnccn23)cccc1C(=O)Nc1cc(CN2CCN(C)CC2)cc(C(F)(F)F)c1

IC50 [1]: 227 nM | IC50 [2]: 254 nM | IC50 [3]: > 1000 nM
SMILES: CN1CCN(Cc2cc(NC(=O)c3cccc(C#Cc4cnc5cnccn45)c3Cl)cc(C(F)(F)F)c2)CC1

IC50 [1]: 39.8 nM | IC50 [2]: 38.3 nM | IC50 [3]: > 1000 nM
SMILES: Cc1c(C#Cc2cnc3cnccn23)cccc1C(=O)Nc1cc(CN2CCN(C)CC2)cc(C(F)(F)F)c1

IC50 [1]: > 1000 nM | IC50 [2]: > 1000 nM | IC50 [3]: > 1000 nM
SMILES: Cc1ccc(C#Cc2cnc3cnccn23)cc1C(=O)Nc1cc(CN2CCN(C)CC2)cc(C(F)(F)F)c1

IC50 [1]: > 1000 nM | IC50 [2]: > 1000 nM | IC50 [4]: > 1000 nM | IC50 [3]: > 1000 nM
SMILES: CC(C)c1c(C#Cc2cnc3cnccn23)cccc1C(=O)Nc1cc(CN2CCN(C)CC2)cc(C(F)(F)F)c1

IC50 [1]: 41.6 nM | IC50 [2]: 43.9 nM | IC50 [3]: 33.3 nM
SMILES: CN1CCN(Cc2cc(NC(=O)c3cccc(C#Cc4cnc5cnccn45)c3)cc(C(F)(F)F)c2)CC1

SMILES: Cc1c(C#Cc2cnc3cnc(-c4ccc(N)cc4)cn23)cccc1C(=O)Nc1cc(CN2CCN(C)CC2)cc(C(C)C)c1
Kp at 0.5 h [5]: 6.4 | Kp at 2 h [6]: 6 | concentration at 8 h [7]: 0.09 ng/mL | concentration at 2 h [8]: 0.355 ng/mL | IC50 [1]: 2.65 nM | IC50 [2]: 10.5 nM | IC50 [4]: 2.95 nM | IC50 [3]: > 1000 nM | inhibition [9]: Dose-dependent effect | inhibition [10]: Dose-dependent effect | inhibition [11]: Dose-dependent effect | inhibition [12]: Dose-dependent effect | inhibition [13]: 100% | Activity [14]: Not Active | Activity [15]: Not Active | inhibition at 0.008 µM [16]: 50.1% | inhibition at 0.04 µM [17]: 76.6% | inhibition at 0.2 µM [18]: 77.5% | inhibition [19]: Dose-dependent effect | inhibition [20]: Dose-dependent effect | inhibition at 0.008 µM [21]: 22.7% | inhibition at 0.04 µM [22]: 53.3% | inhibition at 0.2 µM [23]: 82% | inhibition at 0.008 µM [24]: 9.1% | inhibition at 0.04 µM [25]: 61.9% | inhibition at 0.2 µM [26]: 85.5% | IC50 [27]: 58 nM | concentration at 0.5 h [28]: 0.078 ng/mL | concentration at 0.5 h [29]: 7.33 ng/mL | concentration at 2 h [30]: 33.2 ng/mL | concentration at 8 h [31]: 6.52 ng/mL | Kp at 8 h [32]: 8.3 | Activity [33]: Non-Toxic

IC50 [1]: 29.2 nM | IC50 [2]: 22.7 nM | IC50 [3]: > 1000 nM
SMILES: Cc1c(C#Cc2cnc3cnc(-c4ccccc4)cn23)cccc1C(=O)Nc1cc(CN2CCN(C)CC2)cc(C(F)(F)F)c1

IC50 [3]: > 1000 nM
SMILES: O=C(Nc1cnn2ccc(N3CCC[C@@H]3c3cc(F)ccc3F)nc12)N1CC[C@H](O)C1 [LAROTRECTINIB]
Activity [27]: Active | Activity [33]: Non-Toxic
